The values that follow come from ChEMBL document CHEMBL1772948, “Chemistry and biology of macrolide antiparasitic agents” (J Med Chem, 2011).

In brackets after ≈: the same amount, converted by molar mass.

The subject of one data set is Toxoplasma gondii. Kind of data set: Antiparasitic activity against Toxoplasma gondii 2F-1 expressing yellow fluorescent protein infected in HFF after 4 days. Type of data set: functional, organism-based. The settings on record: 2F-1, 96 h.
A further data set relates to Bacillus subtilis. As to the kind of experiment: Antibacterial activity against Bacillus subtilis. Type of data set: functional.
The test system of a further data set is HFF. Kind of data set: Cytotoxicity against HFF after 48 hrs by MTS assay. Type of data set: cell-based. The settings on record: human. The method, boiled down:
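Low-passage HFF seeded in 96-well plates and incubated 24h at 37 °C, then exposed to varying macrolide concentrations for 2 days; medium replaced with fresh medium plus MTS, 4h at 37 °C, absorbance 490 nm; CC50 = dose reducing viability by 50%.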

Consider `C=CCN1C[C@H](C)C[C@@](C)(OC)[C@H](O[C@@H]2O[C@H](C)C[C@H](N(C)C)[C@H]2O)[C@@H](C)[C@H](O[C@H]2C[C@@](C)(OC)[C@@H](O)[C@H](C)O2)[C@@H](C)C(=O)O[C@H](CC)[C@@](C)(O)[C@H](O)[C@H]1C`, for which 13 µM corresponded to half-maximal inhibition with Toxoplasma gondii (IC50). Moreover, the minimum inhibitory concentration (MIC) (as a rule, the least concentration at which growth counts as inhibited) against Bacillus subtilis came to 0.8 µM (≈ 0.631 µg/mL). Besides, the half-maximal cytotoxic concentration (CC50) – broadly, the concentration that lowers cell viability or growth by half – in the data set with HFF is 84 µM.
Consider `CCNC(=O)N1C[C@H](C)C[C@@](C)(O)[C@H](O[C@@H]2O[C@H](C)C[C@H](N(C)C)[C@H]2O)[C@@H](C)[C@H](O[C@H]2C[C@@](C)(OC)[C@@H](O)[C@H](C)O2)[C@@H](C)C(=O)O[C@H](CC)[C@@](C)(O)[C@H](O)[C@H]1C`, for which half-maximal inhibition in the data set with Toxoplasma gondii (IC50) required 85 µM. In addition, the MIC with Bacillus subtilis amounted to 10 µM (≈ 8.06 µg/mL). This compound also came in with a cytotoxic concentration (CC50) with HFF of 480 µM.
For `C=CCO[C@]1(C)C[C@@H](C)CN(C(=O)NCC)[C@H](C)[C@@H](O)[C@](C)(O)[C@@H](CC)OC(=O)[C@H](C)[C@@H](O[C@H]2C[C@@](C)(OC)[C@@H](O)[C@H](C)O2)[C@H](C)[C@H]1O[C@@H]1O[C@H](C)C[C@H](N(C)C)[C@H]1O`, in that order: 33 µM, 5 µM (≈ 4.23 µg/mL) and 90 µM.
In the case of `CCCN1C[C@H](C)C[C@@](C)(OC)[C@H](O[C@@H]2O[C@H](C)C[C@H](N(C)C)[C@H]2O)[C@@H](C)[C@H](O[C@H]2C[C@@](C)(OC)[C@@H](O)[C@H](C)O2)[C@@H](C)C(=O)O[C@H](CC)[C@@](C)(O)[C@H](O)[C@H]1C`, the IC50 (commonly the point on the concentration scale where inhibition reaches its midpoint) in the data set on Toxoplasma gondii turned out to be 20 µM. The MIC in the data set with Bacillus subtilis came out at 1.2 µM (≈ 0.949 µg/mL). The CC50 with HFF stood at 106 µM.
`CC[C@H]1OC(=O)[C@H](C)[C@@H](O[C@H]2C[C@@](C)(OC)[C@@H](O)[C@H](C)O2)[C@H](C)[C@@H](O[C@@H]2O[C@H](C)C[C@H](N(C)C)[C@H]2O)[C@](C)(OC)C[C@@H](C)C(=O)[C@H](C)[C@@H](O)[C@]1(C)O` [CLARITHROMYCIN] registered a half-maximal inhibitory concentration (IC50) in the data set on Toxoplasma gondii of 31 µM. The compound also displayed an MIC in the data set with Bacillus subtilis of 0.04 µM (≈ 0.0299 µg/mL). Moreover, it took 260 µM to reach half-maximal cytotoxicity in the data set with HFF (CC50).
Turning to `CC[C@H]1OC(=O)[C@H](C)[C@@H](O[C@H]2C[C@@](C)(OC)[C@@H](O)[C@H](C)O2)[C@H](C)[C@@H](O[C@@H]2O[C@H](C)C[C@H](N(C)C)[C@H]2O)[C@](C)(OC)C[C@@H](C)CN(C(=O)NCc2ccccc2)[C@H](C)[C@@H](O)[C@]1(C)O`, in the data set on Toxoplasma gondii, the IC50 was determined as 16 µM. Besides, the MIC in the data set with Bacillus subtilis was 1.5 µM (≈ 1.32 µg/mL). The compound also came in with a CC50 in the data set with HFF of 62 µM.
In the data set with Toxoplasma gondii, `CC[C@H]1OC(=O)[C@H](C)[C@@H](O[C@H]2C[C@@](C)(OC)[C@@H](O)[C@H](C)O2)[C@H](C)[C@@H](O[C@@H]2O[C@H](C)C[C@H](N(C)C)[C@H]2O)[C@](C)(OC)C[C@@H](C)CN[C@H](C)[C@@H](O)[C@]1(C)O` gave a half-maximal inhibitory concentration (IC50) of 106 µM. Besides, the MIC in the data set on Bacillus subtilis is 2.5 µM (≈ 1.87 µg/mL). Also, the half-maximal cytotoxic concentration (CC50) in the data set with HFF was 460 µM.
For `CCNC(=O)N1C[C@H](C)C[C@@](C)(OC)[C@H](O[C@@H]2O[C@H](C)C[C@H](N(C)C)[C@H]2O)[C@@H](C)[C@H](O[C@H]2C[C@@](C)(OC)[C@@H](O)[C@H](C)O2)[C@@H](C)C(=O)O[C@H](CC)[C@@](C)(O)[C@H](O)[C@H]1C`, in that order: 59 µM, 10 µM (≈ 8.2 µg/mL) and 409 µM.
For `C=CCN1C[C@H](C)C[C@@](C)(O)[C@H](O[C@@H]2O[C@H](C)C[C@H](N(C)C)[C@H]2O)[C@@H](C)[C@H](O[C@H]2C[C@@](C)(OC)[C@@H](O)[C@H](C)O2)[C@@H](C)C(=O)O[C@H](CC)[C@@](C)(O)[C@H](O)[C@H]1C`, in that order: 13 µM, 0.3 µM (≈ 0.233 µg/mL) and 103 µM.
For `C=CCO[C@]1(C)C[C@@H](C)CN(CCC)[C@H](C)[C@@H](O)[C@](C)(O)[C@@H](CC)OC(=O)[C@H](C)[C@@H](O[C@H]2C[C@@](C)(OC)[C@@H](O)[C@H](C)O2)[C@H](C)[C@H]1O[C@@H]1O[C@H](C)C[C@H](N(C)C)[C@H]1O`, in that order: 15 µM, 10 µM (≈ 8.17 µg/mL) and 42 µM.
